By ED50 is commonly meant the midpoint of the dose-response relation.

The source of these data is ChEMBL document CHEMBL3227977, “L-Chlorozotocin” (J Med Chem, 1979).

Series [1] concerns L1210. Briefly: Antineoplastic activity against mouse L1210 cells allografted in CDF1 mouse assessed as median day of death at 24 mg/kg, ip administered on day 1 post-tumor cell implantation (reference value: 8 days). It counts as functional. To be noted: route intraperitoneal. In short, it runs like this:
(§1)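 Male CDF1 mice were inoculated ip with 10⁵ L1210 cells. Drug in physiological saline was given ip as a single dose on day 1 postimplant, at the maximum non-toxic dose relative to the concurrent LD10. There were 10 mice per test group and 30 in the control group, followed for 60 days. Median day of death counted dying mice only. Increase in life span excluded survivors.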

Series [2] in a line: Therapeutic index, ratio of ED50 for antineoplastic activity against mouse L1210 cells allografted in CDF1 mouse to LD10 for CDF1 mouse. To be noted: read-out: TI. In short, it runs like this:
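The therapeutic index is the fraction of the single-dose LD10 that gave 50% 60-day survival: ED50 divided by LD10. ED50 came from log-dose probit-survival plots in L1210-bearing male CDF1 mice (10⁵ cells ip, single ip dose in saline on day 1). LD10 came from concurrent toxicity controls.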

The subject of series [3] is L1210. In words: Antineoplastic activity against mouse L1210 cells allografted in CDF1 mouse assessed as tumor growth inhibition at 24 mg/kg, ip administered on day 1 post-tumor cell implantation. Format: functional. To be noted: route intraperitoneal.
Series [4] concerns L1210. In words: Antineoplastic activity against mouse L1210 cells allografted in CDF1 mouse assessed as dose causing 50% 60-day host survival at 24 mg/kg, ip administered on day 1 post-tumor cell implantation. It counts as functional. To be noted: route intraperitoneal. The essentials: as §1
Series [5] concerns L1210. Briefly: Antineoplastic activity against mouse L1210 cells allografted in CDF1 mouse assessed as increase in host life span at 24 mg/kg, ip administered on day 1 post-tumor cell implantation. It counts as functional. To be noted: route intraperitoneal. The essentials:
as §1

Series [6] has as its system Mus musculus. In words: Toxicity in ip dosed CDF1 mouse. It counts as organism-based. To be noted: in vivo. In short, it runs like this:
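Single-dose LD10 was found in concurrent toxicity controls using normal (non-tumor-bearing) mice, run alongside the L1210 survival experiment, with drug in physiological saline given ip.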

For `O=NN(CCCl)C(=O)N[C@H]1C(O)O[C@H](CO)[C@@H](O)[C@@H]1O` (some centres not stated) [CHLOROZOTOCIN], in series [1], the Time turned out to be 13 days. Further, in series [2], the selectivity ratio came out at 0.7. In series [3], the LCK result is “>=6”. Moreover, the median effective dose (ED50) in series [4] is 21 mg/kg. Moreover, in series [5], the Activity came to 62%. In series [6], this compound registered an LD10 of 30 mg/kg.

Take `O=NN(CCCl)C(=O)N[C@@H]1C(O)O[C@@H](CO)[C@H](O)[C@H]1O` (some centres not stated): the Time in series [1] was determined as 15 days. For the same compound, the selectivity ratio in series [2] is 0.64. Moreover, in series [3], the LCK result is “>=6”. For the same compound, the median effective dose (ED50) in series [4] worked out at 21 mg/kg. Further, the Activity in series [5] came out at 87%. This compound had an LD10 in series [6] of 33 mg/kg.
